pIC50: −log10 of the molar value. Calls of active or inactive are those of the source. The calls are words filed in the database; no cut-off is given here.
Assays:
[1] = tested on: SW1990; experiment: Cytotoxicity against human SW1990 cells assessed as reduction in cell viability at 10 uM measured after 72 hrs by SRB assay relative to control; type: functional; conditions: SW1990, 72 h, read-out: GI
Method in brief: (§1)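 Adherent cells were seeded at 1-5 × 10⁴/well and grown 24 h at 37 °C in 5% CO₂. They were treated at a single 10 µM concentration for 72 h in triplicate wells. Read-out was SRB staining after TCA fixation, with dye dissolved in Tris base and OD read at 565 nm. Viability was expressed relative to control.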

[2] = tested on: MDA-MB-231; experiment: Cytotoxicity against human MDA-MB-231 cells assessed as reduction in cell viability measured after 72 hrs by SRB assay; type: functional, cell-based; conditions: MDA-MB-231, 72 h
Method in brief: (§2)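 Adherent cells in log phase were seeded at 1-5 × 10⁴/well and grown 24 h at 37 °C in 5% CO₂. They were exposed to 10 concentrations for 72 h, three wells each, then fixed with TCA and stained with SRB. Bound dye was dissolved in Tris base and read at OD 565 nm. Survival was expressed relative to vehicle (100%). Means came from ≥3 independent experiments, and apparent IC50 was read from the dose-response curves.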

[3] = tested on: Raji; experiment: Cytotoxicity against human Raji cells assessed as reduction in cell viability at 10 uM measured after 72 hrs by MTT assay relative to control; type: functional; conditions: read-out: GI
Method in brief: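 Raji suspension cells were seeded at 1-5 × 10⁴/well and grown 24 h. They were treated at 10 µM for 72 h in triplicate wells. Read-out was MTT for 4 h, then solubilization in HCl/isopropanol/SDS overnight and OD at 550 nm, relative to control.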

[4] = tested on: MDA-MB-231; experiment: Cytotoxicity against human MDA-MB-231 cells assessed as reduction in cell viability at 10 uM measured after 72 hrs by SRB assay relative to control; type: functional; conditions: MDA-MB-231, 72 h, read-out: GI; method in brief: as §1
[5] = tested on: SK-OV-3; experiment: Cell cycle arrest in human SKOV3 cells assessed as decrease in accumulation at S phase at 10 uM measured after 48 hrs by propidium iodide staining-based FACS analysis; type: functional
[6] = tested on: SK-OV-3; experiment: Cytotoxicity against human SKOV3 cells assessed as reduction in cell viability at 10 uM measured after 72 hrs by SRB assay relative to control; type: functional; conditions: SK-OV-3, 72 h, read-out: GI; method in brief: as §1
[7] = tested on: SK-OV-3; experiment: Cell cycle arrest in human SKOV3 cells assessed as accumulation at G0/G1 phase at 10 uM measured after 48 hrs by propidium iodide staining-based FACS analysis; type: functional
[8] = tested on: HeLa; experiment: Cytotoxicity against human HeLa cells assessed as reduction in cell viability at 10 uM measured after 72 hrs by SRB assay relative to control; type: functional; conditions: read-out: GI; method in brief: as §1
[9] = tested on: A549; experiment: Cytotoxicity against human A549 cells assessed as reduction in cell viability at 10 uM measured after 72 hrs by SRB assay relative to control; type: functional; conditions: A549, 72 h, read-out: GI; method in brief: as §1
[10] = tested on: SK-OV-3; experiment: Cell cycle arrest in human SKOV3 cells assessed as decrease in accumulation at G2/M phase at 10 uM measured after 48 hrs by propidium iodide staining-based FACS analysis; type: functional
[11] = tested on: SK-OV-3; experiment: Cytotoxicity against human SKOV3 cells assessed as reduction in cell viability measured after 72 hrs by SRB assay; type: functional, cell-based; conditions: SK-OV-3, 72 h; method in brief: as §2
[12] = tested on: Raji; experiment: Cytotoxicity against human Raji cells assessed as reduction in cell viability measured after 72 hrs by MTT assay; type: functional, cell-based
Method in brief: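 Raji suspension cells (RPMI 1640, 10% FBS) were seeded at 1-5 × 10⁴/well and grown 24 h at 37 °C in 5% CO₂. They were exposed to 10 concentrations for 72 h in triplicate wells. MTT was added for 4 h, then HCl/isopropanol/SDS was added overnight, and OD was read at 550 nm. Data are means of ≥3 independent experiments, relative to vehicle, with apparent IC50 taken from the dose-response curves.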

[13] = tested on: HeLa; experiment: Cytotoxicity against human HeLa cells assessed as reduction in cell viability measured after 72 hrs by SRB assay; type: functional, cell-based; method in brief: as §2
[14] = tested on: SW1990; experiment: Cytotoxicity against human SW1990 cells assessed as reduction in cell viability measured after 72 hrs by SRB assay; type: functional, cell-based; conditions: SW1990, 72 h; method in brief: as §2
[15] = tested on: SK-OV-3; experiment: Induction of apoptosis in human SKOV3 cells assessed as downregulation of Bcl2 expression at 3 uM measured after 24 to 48 hrs by Hoechst-33342 staining-based immunofluorescent analysis relative to DMSO-control; type: functional, cell-based
Method in brief: (§3)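 SKOV3 cells in 24-well plates were given 3 µM compound or DMSO. They were fixed with 4% paraformaldehyde for 20 min, permeabilized with 0.3% Triton X-100 for 10 min and blocked with sheep serum. Primary antibody (caspase-3, p53, Bcl-2 or Bax) was applied overnight at 4 °C, then fluorescein-conjugated secondary for 1 h and Hoechst 33342 for 15 min. Slides were imaged by fluorescence microscopy.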

[16] = tested on: SK-OV-3; experiment: Induction of apoptosis in human SKOV3 cells assessed as upregulation of p53 expression at 3 uM measured after 24 to 48 hrs by Hoechst-33342 staining-based immunofluorescent analysis relative to DMSO-control; type: functional, cell-based; method in brief: as §3
[17] = tested on: SK-OV-3; experiment: Induction of apoptosis in human SKOV3 cells assessed as effect on Bax expression at 3 uM measured after 24 to 48 hrs by Hoechst-33342 staining-based immunofluorescent analysis relative to DMSO-control; type: functional, cell-based; method in brief: as §3
[18] = tested on: A549; experiment: Cytotoxicity against human A549 cells assessed as reduction in cell viability measured after 72 hrs by SRB assay; type: functional, cell-based; conditions: A549, 72 h; method in brief: as §2
[19] = tested on: SK-OV-3; experiment: Cell cycle arrest in human SKOV3 cells assessed as decrease in accumulation at G2/M phase at 3 uM measured after 48 hrs by propidium iodide staining-based FACS analysis; type: functional
[20] = tested on: SK-OV-3; experiment: Induction of apoptosis in human SKOV3 cells assessed as upregulation of caspase3 expression at 3 uM measured after 24 to 48 hrs by Hoechst-33342 staining-based immunofluorescent analysis relative to DMSO-control; type: functional, cell-based; method in brief: as §3
[21] = tested on: SK-OV-3; experiment: Cell cycle arrest in human SKOV3 cells assessed as accumulation at G0/G1 phase at 3 uM measured after 48 hrs by propidium iodide staining-based FACS analysis (reference value: 49.47 +/- 1.91%); type: functional
[22] = tested on: SK-OV-3; experiment: Cell cycle arrest in human SKOV3 cells assessed as accumulation at S phase at 3 uM measured after 48 hrs by propidium iodide staining-based FACS analysis(reference value: 37.31 +/- 3.48%); type: functional

| Structure (SMILES) | inhibition of growth at 10 µM [1] [%] | inhibition of growth at 10 µM [3] [%] | inhibition of growth at 10 µM [4] [%] | inhibition of growth at 10 µM [6] [%] | inhibition of growth at 10 µM [8] [%] | inhibition of growth at 10 µM [9] [%] | other results |
| --- | --- | --- | --- | --- | --- | --- | --- |
| O=C(COc1c2cccc1Cc1cccc(c1O)Cc1cccc(c1OCC(=O)NCCO)Cc1cccc(c1O)C2)NCCO | 10 | 29 | 57 | 86 | 46 | 13 | pIC50 [2]: 5.80; Activity [5]: Active; Activity [7]: Active; Activity [10]: Active; pIC50 [11]: 5.64 |
| O=C(COc1c2cccc1Cc1cccc(c1OCC(=O)NCCO)Cc1cccc(c1OCC(=O)NCCO)Cc1cccc(c1OCC(=O)NCCO)Cc1cccc(c1OCC(=O)NCCO)Cc1cccc(c1OCC(=O)NCCO)C2)NCCO | 3 | 18 | 4 | 10 | 6 | 7 |  |
| O=C(COc1c2cccc1Cc1cccc(c1O)Cc1cccc(c1OCC(=O)N(CCO)CCO)Cc1cccc(c1O)C2)N(CCO)CCO | 4 | 34 | 22 | 34 | 38 | 7 |  |
| O=C(COc1c2cccc1Cc1cccc(c1OCC(=O)N(CCO)CCO)Cc1cccc(c1OCC(=O)N(CCO)CCO)Cc1cccc(c1OCC(=O)N(CCO)CCO)Cc1cccc(c1OCC(=O)N(CCO)CCO)Cc1cccc(c1OCC(=O)N(CCO)CCO)Cc1cccc(c1OCC(=O)N(CCO)CCO)Cc1cccc(c1OCC(=O)N(CCO)CCO)C2)N(CCO)CCO | 2 | 11 | 13 | 25 | 18 | 6 |  |
| CC(C)(C)c1cc2c(OCC(=O)N(CCO)CCO)c(c1)Cc1cc(C(C)(C)C)cc(c1OCC(=O)N(CCO)CCO)Cc1cc(C(C)(C)C)cc(c1OCC(=O)N(CCO)CCO)Cc1cc(C(C)(C)C)cc(c1OCC(=O)N(CCO)CCO)Cc1cc(C(C)(C)C)cc(c1OCC(=O)N(CCO)CCO)Cc1cc(C(C)(C)C)cc(c1OCC(=O)N(CCO)CCO)C2 | 26 | 14 | 0 | 26 | 0 | 0 |  |
| CC(C)(C)c1cc2c(OCC(=O)N(CCO)CCO)c(c1)Cc1cc(C(C)(C)C)cc(c1OCC(=O)N(CCO)CCO)Cc1cc(C(C)(C)C)cc(c1OCC(=O)N(CCO)CCO)Cc1cc(C(C)(C)C)cc(c1OCC(=O)N(CCO)CCO)Cc1cc(C(C)(C)C)cc(c1OCC(=O)N(CCO)CCO)Cc1cc(C(C)(C)C)cc(c1OCC(=O)N(CCO)CCO)Cc1cc(C(C)(C)C)cc(c1OCC(=O)N(CCO)CCO)Cc1cc(C(C)(C)C)cc(c1OCC(=O)N(CCO)CCO)C2 | 5 | 11 | 11 | 25 | 10 | 0 |  |
| CC(C)(C)c1cc2c(O)c(c1)Cc1cc(C(C)(C)C)cc(c1OCC(=O)N(CCO)CCO)Cc1cc(C(C)(C)C)cc(c1O)Cc1cc(C(C)(C)C)cc(c1OCC(=O)N(CCO)CCO)C2 | 59 | 77 | 95 | 42 | 95 | 16 | pIC50 [2]: 5.28; pIC50 [12]: 4.95; pIC50 [13]: 5.09; pIC50 [14]: 4.95 |
| CC(C)(C)c1cc2c(O)c(c1)Cc1cc(C(C)(C)C)cc(c1OCC(=O)NCCO)Cc1cc(C(C)(C)C)cc(c1O)Cc1cc(C(C)(C)C)cc(c1OCC(=O)NCCO)C2 | 95 | 100 | 99 | 97 | 100 | 89 | Activity [15]: Active; Activity [16]: Active; Activity [17]: inactive; pIC50 [2]: 5.28; pIC50 [12]: 5.30; pIC50 [13]: 5.57; pIC50 [18]: 5.40; Activity [19]: Active; Activity [20]: Active; Activity [21]: 64.25%; Activity [22]: 24.19%; pIC50 [14]: 5.37; pIC50 [11]: 5.55 |
| O=C(COc1c2cccc1Cc1cccc(c1OCC(=O)NCCO)Cc1cccc(c1OCC(=O)NCCO)Cc1cccc(c1OCC(=O)NCCO)Cc1cccc(c1OCC(=O)NCCO)Cc1cccc(c1OCC(=O)NCCO)Cc1cccc(c1OCC(=O)NCCO)Cc1cccc(c1OCC(=O)NCCO)C2)NCCO | 4 | 7 | 27 | 1 | 32 | 2 |  |
| O=C(COc1c2cccc1Cc1cccc(c1OCC(=O)N(CCO)CCO)Cc1cccc(c1OCC(=O)N(CCO)CCO)Cc1cccc(c1OCC(=O)N(CCO)CCO)Cc1cccc(c1OCC(=O)N(CCO)CCO)Cc1cccc(c1OCC(=O)N(CCO)CCO)C2)N(CCO)CCO | 0 | 6 | 22 | 19 | 9 | 5 |  |
| CC(C)(C)c1cc2c(OCC(=O)NCCO)c(c1)Cc1cc(C(C)(C)C)cc(c1OCC(=O)NCCO)Cc1cc(C(C)(C)C)cc(c1OCC(=O)NCCO)Cc1cc(C(C)(C)C)cc(c1OCC(=O)NCCO)Cc1cc(C(C)(C)C)cc(c1OCC(=O)NCCO)Cc1cc(C(C)(C)C)cc(c1OCC(=O)NCCO)Cc1cc(C(C)(C)C)cc(c1OCC(=O)NCCO)Cc1cc(C(C)(C)C)cc(c1OCC(=O)NCCO)C2 | 5 | 24 | 12 | 26 | 23 | 8 |  |
| CC(C)(C)c1cc2c(OCC(=O)NCCO)c(c1)Cc1cc(C(C)(C)C)cc(c1OCC(=O)NCCO)Cc1cc(C(C)(C)C)cc(c1OCC(=O)NCCO)Cc1cc(C(C)(C)C)cc(c1OCC(=O)NCCO)Cc1cc(C(C)(C)C)cc(c1OCC(=O)NCCO)Cc1cc(C(C)(C)C)cc(c1OCC(=O)NCCO)C2 | 4 | 38 | 12 | 24 | 40 | 7 |  |
